ABCB6 inh 2 = inhibitors of human ABC transporter ABCB6; Q9NP58; AID 602162; fluorescence ratio to DMSO, % at 10 µM; K562-ABCB6 porphyrin accumulation, flow cytometry, 1 h; hits give low values; hit rate 0.19% among 360,000;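 active = fluorescence ratio to DMSO below 75%, the collection mean minus 3 SD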;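 also: signal is porphyrin accumulated inside mitochondria; 100% equals median channel fluorescence of DMSO control wells; lower ratio means ABCB6 inhibition with less porphyrin fluorescence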
Target sequence (Q9NP58 whole entry, looked up): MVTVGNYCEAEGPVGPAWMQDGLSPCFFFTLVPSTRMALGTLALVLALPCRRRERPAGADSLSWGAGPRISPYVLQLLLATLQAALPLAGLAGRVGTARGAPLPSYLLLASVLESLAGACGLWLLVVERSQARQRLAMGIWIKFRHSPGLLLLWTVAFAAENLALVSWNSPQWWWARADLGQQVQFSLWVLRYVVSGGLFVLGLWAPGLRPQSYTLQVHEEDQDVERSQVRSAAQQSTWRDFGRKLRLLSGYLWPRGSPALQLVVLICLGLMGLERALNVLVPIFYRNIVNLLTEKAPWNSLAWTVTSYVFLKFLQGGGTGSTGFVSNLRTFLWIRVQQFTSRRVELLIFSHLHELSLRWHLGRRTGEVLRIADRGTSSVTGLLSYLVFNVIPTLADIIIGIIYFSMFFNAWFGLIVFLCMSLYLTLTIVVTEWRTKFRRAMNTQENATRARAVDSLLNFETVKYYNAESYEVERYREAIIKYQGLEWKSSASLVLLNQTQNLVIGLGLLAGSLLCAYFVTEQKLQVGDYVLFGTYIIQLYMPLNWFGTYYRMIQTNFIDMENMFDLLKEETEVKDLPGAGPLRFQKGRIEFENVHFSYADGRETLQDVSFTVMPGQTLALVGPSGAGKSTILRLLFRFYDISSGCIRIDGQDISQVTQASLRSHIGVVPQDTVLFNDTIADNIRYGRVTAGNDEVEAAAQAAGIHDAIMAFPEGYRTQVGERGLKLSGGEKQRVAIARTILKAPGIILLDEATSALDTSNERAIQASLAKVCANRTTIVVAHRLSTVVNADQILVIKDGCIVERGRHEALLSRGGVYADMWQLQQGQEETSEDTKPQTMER
ABCG2 inh = blocks JC-1 efflux by human ABCG2 transporter; IgMXP3 cells, flow cytometry; inhibition, % at 6.6 µM; hit rate 0.1% among 190,000;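 active = inhibition above 80%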;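 also: 0% = DMSO and 100% = nicardipine control wells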
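Read-out basis: Efflux inhibition in percent versus controls | Test system: ABCG2 IgMXP3 and barcoded ABCB1 CCRF-Adr cell mix | Quantity: 3 million cells/mL in well | Schedule: 10 min at 25 °C | Control set: Nicardipine as high control, DMSO as low control | Reagent: JC-1 as fluorescent efflux pump substrate | Signal: Flow cytometry of retained JC-1 fluorescence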
ABCB1 block = inhibitors of human ABCB1 transporter, ABCG2 counter-screen. P08183. CCRF-Adr cells, JC-1 efflux, flow cytometry. inhibition, % at 6.6 µM. hit rate 0.067% among 190,000; in the data active = inhibition above about 40%;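 also: 0% = vehicle and 100% = reference inhibitor; higher value means more JC-1 retained so stronger ABCB1 efflux block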
Diaph act CS = activates diaphorase or chemically reduces, flagging diaphorase assay artifacts | Diaphorase/resazurin coupled assay, resorufin fluorescence, 16 min; hits give high values; 1 = vehicle wells, 0 = NADH-free wells | hit rate 0.005% among 190,000 | activation factor at 20 µM;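 active = diaphorase activity raised at least twofold by the compound at 20 µM; inactive = activation factor below 2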
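Assay system: Purified diaphorase enzyme from Clostridium kluyveri | Amount: Enzyme 0.07 U/mL final | Dosing: Compound 20 µM once, DMSO 1% | Timing: 16 min reaction at room temperature | Detection: Fluorescence, excitation 544 nm and emission 590 nm | Evaluation: Higher resorufin formation from activation or reduction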
FLuc inhib CS = inhibits firefly luciferase, flagging false hits in luciferase inhibition screens. ATPLite firefly luciferase biochemical luminescence, 10 min. inhibition, % at 10 µM. AID 1006. P08659. hit rate 1.5% among 200,000;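 active = inhibition above about 50% when tested at 10 µM, limit read from the data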
FLuc stim CS = affects firefly luciferase, flagging false hits in luciferase stimulation screens; ATPlite luciferase biochemical, luminescence, 10 min; 0 = ATP-free wells, 1 = DMSO control; activation factor at 10 µM; 200,000 tested, under 10 active; P08659;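 active = luciferase activation factor, scaled between plate controls, of at least 2 with compound at 10 µM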
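System: cell-free luciferase reagent; medium: PBS as buffer for the ATP substrate; doses: test compounds dosed from 2 mM stocks in 100% DMSO; incubation: 10 min, room temperature; measured by: luminescence from luciferase reaction; read-out: luciferase activation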
The depositor's hits bear a star; i = inactive; / = not tested or not shown; + = active, no number. Many of the other results were omitted from the sample, so hits are more common in it than they were.

SMILES	ABCB6 inh 2	ABCG2 inh	ABCB1 block	Diaph act CS	FLuc inhib CS	FLuc stim CS
O=C(COC(=O)c1ccccc1)c1ccc(Br)cc1	101.0	2.5	0.0	0.9	56.1*	0.4
Nc1nc2ccc(-c3nc4ccccc4o3)cc2s1	97.0	1.8	0.2	1	58.4*	0.4
Cc1ccc(C(=O)CSc2nnnn2C(C)C)c(C)c1	97.0	6.2	0.9	0.9	53.9*	0.5
CCOC(=O)Cn1nc(C)c(NC(=O)c2ccc(Br)o2)c1C	102.0	/	/	/	/	/
COc1ccc(-c2cc3c(nn2)-c2ccccc2C3=O)cc1	106.0	5.3	0.6	1	93.8*	0.1
O=C(O)COc1ccccc1/C=N/NC(=O)c1ccc(F)cc1	104.0	3.5	1.0	1	52.8*	0.5
COc1ccc2c(c1)CC/C2=N\OC(=O)c1cccc(C)c1	96.0	3.1	-0.2	0.8	78.5*	0.2
C/C(=N\OC(=O)Nc1ccccc1)c1cnn(-c2cc(C(F)(F)F)cc(C)n2)c1C	99.0	/	/	/	/	/
O=C(CCNC(=O)c1ccc(Br)cc1)Nc1ccc(S(=O)(=O)N2CCOCC2)cc1	94.0	/	/	/	/	/
COC(=O)Nc1nnc(/C=C/c2ccc(OC)cc2)s1	96.0	-0.8	-0.5	1	51.8*	0.5
O=C(CSC(=S)N1CCSCC1)c1ccc(Cl)cc1	98.0	4.4	1.1	0.9	31.3	0.7
Cc1n[nH]c2ccc([N+](=O)[O-])cc2c1=O	96.0	/	/	/	/	/
CCCOC(=O)Nc1ccc(N2CCCCC2)cc1	100.0	-1.4	-0.3	1.1	58.6*	0.4
O=c1[nH]c(N/N=C\c2ccc3c(c2)OCO3)nc2ccccc12	93.0	0.3	0.6	1	75.8*	0.2
COc1cc2ccccc2cc1C(=O)NCC(c1cccs1)N(C)C (centres undefined)	97.0	1.2	0.0	1	63.8*	0.4
CN=C1S/C(=C\c2cc(C)n(-c3ccccc3F)c2C)C(=O)N1C	107.0	27.7	1.7	0.9	81.5*	0.2
S=C(Nc1ccc2c(c1)OCO2)N1CCN(Cc2ccco2)CC1	104.0	1.1	-0.2	0.8	91.9*	0.1
Cc1nn(CC(=O)N2CCN(c3ccc(Cl)cc3)CC2)c(=O)c2cccn12	102.0	/	/	/	/	/
Cc1cc(C(=O)COC(=O)c2cccnc2Cl)c(C)n1CC1CCCO1 (centres undefined)	101.0	6.9	0.9	0.9	96.2*	0
COc1ccc(CNC(=O)Cn2nc(C)c3c(C)n(-c4ccc(C)cc4)nc3c2=O)cc1OC	96.0	/	/	/	/	/
CSc1ccc(CN2C(=O)C(C)Oc3c(C(C)=O)cccc32)cc1 (centres undefined)	97.0	/	/	/	/	/
COc1cccc(/C=C/C(=O)Nc2cccc(C(C)=O)c2)c1OC	97.0	-3.4	-1.4	0.9	67.5*	0.3
CCCn1c(/C=C/c2ccccc2)nc2ccccc21	98.0	25.1	0.9	1	71.9*	0.3
CCc1nc2c(OCc3ccc(F)cc3)cccn2c1N(C)C(=O)CC(C)C	91.0	/	/	/	/	/
CC(=O)Oc1ccc(-c2nc(-c3cccnc3)no2)cc1	104.0	8.8	0.5	0.9	59.8*	0.4
SMILES	ABCB6 inh 2	ABCG2 inh	ABCB1 block	Diaph act CS	FLuc inhib CS	FLuc stim CS
Cc1ccc(CNc2nc3ccccc3s2)s1	102.0	11.0	0.5	1	89.9*	0.1
Cc1cc(SCC(=O)N2CCN(C(=O)c3ccco3)CC2)c(C)cc1Br	100.0	/	/	/	/	/
O=C(N/N=C/C(Cl)=C/c1ccccc1)c1ccccn1	95.0	5.8	0.2	1	80.6*	0.2
Cc1cc(C(=O)CSc2nn(-c3ccccc3)c(=S)s2)c(C)n1Cc1ccco1	85.0	2.3	0.3	0.7	-2.4	1
C=CCn1c(C)cc(C(=O)CSc2nc3ccccc3[nH]2)c1C	106.0	12.0	1.8	0.8	54.8*	0.5
CN(C)c1ncnc2c1ncn2[C@H]1CN(Cc2ccco2)C[C@@H](CO)O1	96.0	/	/	/	/	/
O=C1c2ccccc2-c2nnc(-c3ccccc3)cc21	100.0	10.6	2.1	0.8	81.2*	0.2
CN1CCN(c2ccc(-c3ccc4ccccc4n3)cc2)CC1	105.0	10.3	1.3	0.8	93.5*	0.1
Cc1noc(C)c1-c1csc(N2CCC(C(N)=O)CC2)n1	97.0	/	/	/	/	/
CCOc1ccc(-c2cc(C(=O)N3CCC(C)CC3)c3ccccc3n2)cc1	100.0	/	/	/	/	/
Cc1cccc(N2CC(C(=O)Nc3nnc(SCc4ccccn4)s3)CC2=O)c1 (centres undefined)	96.0	/	/	/	/	/
COc1ccc(NC(=O)Nc2nnc([C@H]3C[C@H](O)[C@@H](CO)O3)s2)cc1	97.0	/	/	/	/	/
O=C(Nc1nc2ccc(F)cc2s1)C1=COCCO1	96.0	/	/	/	/	/
c1ccc(-c2ncc(CSc3nncn3-c3ccccc3)s2)cc1	94.0	3.9	1.0	1.1	-0.7	1
C/C(=N\NC(=O)COc1ccc(C(C)(C)C)cc1)c1cc2ccccc2o1	109.0	-1.1	-0.5	0.9	93.9*	0.1
COc1cccc(C(=O)Nc2ccc(NC(=O)C(C)(C)C)cn2)c1	85.0	0.5	0.1	0.9	87.6*	0.1
c1ccc(-c2cc3c(nn2)CCc2nonc2-3)cc1	100.0	40.3	0.5	0.9	-3.2	1
CCc1ccc(-c2nc(CCl)cs2)cc1	90.0	7.8	0.0	0.9	64.8*	0.4
N#Cc1cc2c(nc1SCc1nc3ccccc3[nH]1)CCC2	/	1.1	0.4	0.9	78.0*	0.2
C(=N\Nc1ccccn1)/c1ccc2c(c1)OCCO2	100.0	15.1	-0.2	0.9	78.2*	0.2
CCN(CC)S(=O)(=O)c1ccc(C)c(NC(=O)COC(=O)CNC(=O)c2ccc(C(C)(C)C)cc2)c1	99.0	3.2	0.3	0.8	81.4*	0.2
Cc1nc2nc(-c3ccc(Cl)cc3)[nH]n2c(=O)c1C	/	7.2	1.0	0.9	66.3*	0.3
CCN1C[C@@H]2[C@@H]3C(=O)N(Cc4ccccc4)C(=O)[C@@H]3[C@](C)(C1=O)N2C(=O)c1ccc(Br)cc1	98.0	/	/	/	/	/
N/C(=N\OC(=O)CCCc1ccccc1)c1cccnc1	104.0	4.8	0.0	0.9	50.2*	0.5
CCc1ccc(-n2ccc(=O)c(C(=O)O)n2)cc1	100.0	/	/	/	/	/
SMILES	ABCB6 inh 2	ABCG2 inh	ABCB1 block	Diaph act CS	FLuc inhib CS	FLuc stim CS
CCOc1ccc(NC(=O)Nc2ccccc2C(N)=O)cc1	106.0	0.8	-0.1	0.9	93.3*	0.1
C[C@H](NC(=O)CCC1CCC(=O)N1)c1ccccc1 (some centres undefined)	99.0	/	/	/	/	/
O=C1C(c2cc(=O)c3ccccc3[nH]2)=C(O)c2ccccc21	105.0	-9.6	-1.3	0.6	89.1*	0.1
N/C(=N\OC(=O)c1ccccc1)c1cccnc1	101.0	7.2	0.6	0.9	91.5*	0.1
O=C(/C(C=Nc1cccc(C(F)(F)F)c1)=C(/O)c1ccco1)C(F)(F)F	99.0	-0.4	-0.2	1	24.1	0.8
Cc1ccc(-c2cc3nc4c(c(=O)n3[nH]2)CCCC4)cc1	92.0	/	/	/	/	/
Oc1ccc(/C=N\Nc2nncc(-c3ccccc3)n2)cc1	94.0	/	/	/	/	/
COc1ccc2c(c1)CC/C(=C\C=C\c1ccccc1OC)C2=O	96.0	-2.2	-0.5	0.6	51.8*	0.5

Bioassay records from PubChem BioAssay.
